Eleven compounds from ChEMBL document CHEMBL1146075, “Synthesis and anti-BVDV activity of acridones as new potential antiviral agents” (J Med Chem, 2006) can be followed below.

Structures are written as SMILES. In brackets after ≈: the same amount, converted by molar mass. Activity calls are given as the source filed them. No cut-off for these calls is given here.

Experiment [1] deals with Sindbis virus. Briefly: Antiviral activity against sindbis virus in vero cells. Format: functional, organism-based.
In experiment [2] the test system is Human betaherpesvirus 5. Briefly: Antiviral activity against HCMV AD169 in human embryonic lung cells. In kind it is functional, organism-based.
Experiment [3] relates to Human alphaherpesvirus 2. Nature of the experiment: Antiviral activity against HSV2 G in E6SM cells. Format: functional, organism-based.
Experiment [4] has as its system MDBK441. Nature of the experiment: Selectivity index (CC50/EC50) for inhibition of BVDV NADL in MDBK cells. Format: functional. The method, boiled down:
(§1)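 SI = CC50/EC50. EC50 comes from a 5-day Giemsa-stained CPE assay in MDBK cells at MOI 0.5; CC50 from a 3-day MTS/PMS proliferation assay. Means of at least three experiments. Line 10 uses the NADL F224S mutant.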

Experiment [5] concerns Mammalian orthoreovirus 1. Briefly: Antiviral activity against Reovirus1 in vero cells. Format: functional, organism-based.
The subject of experiment [6] is Punta Toro virus. Nature of the experiment: Antiviral activity against Punta Toro virus in vero cells. In kind it is functional, organism-based.
In experiment [7] the test system is Vaccinia virus. Briefly: Antiviral activity against vaccinia virus in E6SM cells. To be noted: Orthopoxvirus vaccinia. In kind it is functional, organism-based.
The subject of experiment [8] is Respiratory syncytial virus. Nature of the experiment: Antiviral activity against respiratory syncytial virus […] in HeLa cells. In kind it is functional, organism-based.
Experiment [9] concerns Human immunodeficiency virus 2. Nature of the experiment: Antiviral activity against HIV2 ROD in MT4 cells. In kind it is functional, organism-based.
The subject of experiment [10] is Vesicular stomatitis virus. Nature of the experiment: Antiviral activity against vesicular stomatitis virus in E6SM cells. In kind it is functional, organism-based.
Experiment [11] deals with Human betaherpesvirus 5. Briefly: Antiviral activity against HCMV Davis in human embryonic lung cells. Format: functional, organism-based.
Experiment [12] concerns Human respirovirus 3. Briefly: Antiviral activity against parainfluenza3 virus in vero cells. In kind it is functional, organism-based.
In experiment [13] the test system is Coxsackievirus B4. Nature of the experiment: Antiviral activity against coxsackie virus B4 in vero cells. Format: functional, organism-based.
In experiment [14] the test system is Human alphaherpesvirus 1. Nature of the experiment: Antiviral activity against HSV1 KOS in E6SM cells. Format: functional, organism-based.
Experiment [15] concerns Human immunodeficiency virus 1. Briefly: Antiviral activity against HIV1 3B in MT4 cells. Format: functional, organism-based.
Experiment [16] concerns MDBK441. Briefly: Cytotoxicity against MDBK cells. Format: functional. To be noted: Bos taurus. The method, boiled down: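 Cells seeded the day before, then given serial compound dilutions and left to proliferate 3 days at 37 °C. MDBK: 10^4/well in MEM-FCS. Huh 5-2: 5 × 10^3/well in complete DMEM. Cell number read by MTS/PMS. CC50 is the concentration inhibiting cell growth by 50%.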

Experiment [17] relates to Bovine viral diarrhea virus 1. Nature of the experiment: Antiviral activity against BVDV NADL in MDBK cells. To be noted: Bovine viral diarrhea virus isolates and strains. Format: functional, organism-based. In short, it runs like this: (§2)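 MDBK cells seeded 20 × 10^3/well in MEM with 5% heat-inactivated FCS, confluent after 24 h; serial 3-fold compound dilutions added, then virus at MOI 0.5 (line 2: NADL F224S mutant). 5 days at 37 °C, then ethanol fixation and Giemsa staining. CPE scored microscopically 0–10 per well. EC50 by logarithmic interpolation; mean ± SD of at least three experiments.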

For experiment [18], the system named is Bovine viral diarrhea virus 1. Nature of the experiment: Antiviral activity against VP32947-resistant BVDV in MDBK cells. In kind it is functional, organism-based. Particulars: Bovine viral diarrhea virus isolates and strains. The method, boiled down: as §2
For experiment [19], the system named is MDBK441. Briefly: Selectivity index (CC50/EC50) for inhibition of VP32947-resistant BVDV in MDBK cells. Format: functional. The method, boiled down: as §1

As a reminder, the CC50 is the concentration giving 50% cytotoxicity. The low end stands for greater toxicity to the cells, the high end for lower toxicity to the cells. Turning to `COc1cc(O)c2c(=O)c3cc(N)c(N4CCN(c5ccccn5)CC4)cc3n(C)c2c1`, the result in experiment [1], in [2], in experiment [3], in experiment [5], in experiment [6] and in [7] was inactive. The result in [8], in experiment [9], in [10], in experiment [11], in experiment [12] and in experiment [13] was inactive. In addition, the result in experiment [14] and in experiment [15] was inactive. This compound gave a Selectivity index in experiment [4] of more than 25. In addition, the CC50 in experiment [16] is more than 100 µg/mL.

What is called EC50 is the concentration that produces a half-maximal response. Low values mean an effect from little substance, high ones a need for much substance. As to `COc1cc(OC)c2c(=O)c3cc(N)c(N4CCN(c5ccccn5)CC4)cc3n(C)c2c1`, the outcome in [1], in experiment [2], in [3], in experiment [5], in experiment [6] and in [7] was inactive. For the same compound, the outcome in experiment [8], in experiment [9], in [10], in [11], in experiment [12] and in experiment [13] was inactive. Besides, the result in experiment [14] and in experiment [15] was inactive. The compound also gave a Selectivity index in experiment [4] of 1. This compound displayed an EC50 in experiment [17] of more than 100 µg/mL. This compound had a CC50 in experiment [16] of more than 100 µg/mL.

Take `CCCN(CCC)CCSc1n[nH]c2c3ccccc3nc-2n1`: the EC50 is more than 1 µg/mL in experiment [18] and 0.009 µg/mL (≈ 0.0273 µM) in [17]. The Selectivity index is on record as more than 111 in experiment [4] and 1 in experiment [19]. For the same compound, the CC50 in experiment [16] is more than 1 µg/mL.

As to `COc1cc(O)c2c(=O)c3cc([N+](=O)[O-])c(N4CCN(c5ccccn5)CC4)cc3n(C)c2c1`, the result in experiment [1], in [2], in [3], in experiment [5], in [6] and in experiment [7] was inactive. The outcome in experiment [8], in experiment [9], in [10], in experiment [11], in experiment [12] and in experiment [13] was inactive. For the same compound, the outcome in experiment [14] and in experiment [15] was inactive. The same compound registered a Selectivity index in experiment [4] of 1. The compound further showed an EC50 in experiment [17] of more than 100 µg/mL. This compound also displayed a CC50 in [16] of more than 100 µg/mL.

Regarding `COc1cc(OC)c2c(=O)c3cc([N+](=O)[O-])c(N4CCN(c5ccccn5)CC4)cc3n(C)c2c1`, the result in experiment [1], in experiment [2], in experiment [3], in experiment [5], in experiment [6] and in experiment [7] was inactive. Also, the result in experiment [8], in experiment [9], in [10], in experiment [11], in [12] and in experiment [13] was inactive. Besides, the result in experiment [14] and in [15] was inactive. In addition, in experiment [4], the Selectivity index is more than 6. Also, in experiment [17], the EC50 stood at 18 µg/mL (≈ 37.9 µM). In addition, in experiment [16], the CC50 is more than 100 µg/mL.

`Cn1c2cc(Cl)c(N)cc2c(=O)c2c(O)cc(O)cc21`: the result in experiment [1], in experiment [2], in experiment [3], in [5], in experiment [6] and in experiment [7] was inactive. Further, the outcome in experiment [8], in experiment [9], in experiment [10], in experiment [11], in [12] and in experiment [13] was inactive. Besides, the result in experiment [14] and in experiment [15] was inactive. Besides, in [4], the Selectivity index was 13. Moreover, the midpoint of cytotoxicity in [16], the CC50, lay at 5 µg/mL (≈ 17.2 µM).

Consider `COc1cc(OC)c2c(=O)c3cc(N)c(Cl)cc3n(C)c2c1`, for which the result in experiment [1], in experiment [2], in experiment [3], in [5], in experiment [6] and in [7] was inactive. The outcome in experiment [8], in [9], in experiment [10], in experiment [11], in [12] and in experiment [13] was inactive. The result in experiment [14] and in [15] was inactive. Further, in experiment [4], the Selectivity index was determined as 1. In experiment [17], the EC50 was more than 100 µg/mL. This compound yielded a CC50 in experiment [16] of more than 100 µg/mL.

Take `C[C@@]1(O)[C@H](O)[C@@H](CO)O[C@H]1n1cnc2c(N)ncnc21`: the values for the half-maximal effective concentration (EC50) in [18] and in experiment [17] were 0.37 µg/mL (≈ 1.32 µM) and 0.22 µg/mL (≈ 0.782 µM), respectively. For the same compound, the Selectivity index is given as more than 63 in experiment [4] and more than 38 in [19]. The compound further yielded a CC50 in experiment [16] of more than 14 µg/mL.

Turning to `COc1cc(O)c2c(=O)c3cc([N+](=O)[O-])c(Cl)cc3n(C)c2c1`, the outcome in [1], in experiment [2], in experiment [3], in [5], in [6] and in experiment [7] was inactive. Besides, the outcome in [8], in [9], in [10], in experiment [11], in experiment [12] and in experiment [13] was inactive. Also, the outcome in [14] and in [15] was inactive. The Selectivity index in [4] worked out at 1. For the same compound, in experiment [17], the concentration for a half-maximal effect (EC50) is more than 83 µg/mL. For the same compound, in experiment [16], the CC50 came out at 83 µg/mL (≈ 248 µM).

Regarding `COc1cc(O)c2c(=O)c3cc(N)c(Cl)cc3n(C)c2c1`, the result in experiment [1], in experiment [2], in experiment [3], in experiment [5], in experiment [6] and in [7] was inactive. Besides, the outcome in [8], in [9], in [10], in [11], in experiment [12] and in experiment [13] was inactive. Besides, the result in experiment [14] and in [15] was inactive. Also, the Selectivity index in experiment [4] is on record as more than 47. In [16], this compound registered a CC50 of more than 33 µg/mL.

As to `COc1cc(OC)c2c(=O)c3cc([N+](=O)[O-])c(Cl)cc3n(C)c2c1`, the result in experiment [1], in [2], in experiment [3], in experiment [5], in experiment [6] and in experiment [7] was inactive. The result in [8], in experiment [9], in experiment [10], in experiment [11], in experiment [12] and in [13] was inactive. Further, the result in experiment [14] and in experiment [15] was inactive. The Selectivity index in [4] is listed as 1. In [17], this compound returned an EC50 of more than 100 µg/mL. In experiment [16], this compound had a CC50 of more than 100 µg/mL.
